We go through 1 compound from ChEMBL document CHEMBL4613215, “Structure-Activity Relationships for a Series of (Bis(4-fluorophenyl)methyl)sulfinyl Alkyl Alicyclic Amines at the Dopamine Transporter: Functionalizing the Terminal Nitrogen Affects Affinity, Selectivity, and Metabolic Stability” (J Med Chem, 2020).

Molecules are shown by their SMILES.

The target in data set [1] is Sodium-dependent dopamine transporter (Rattus norvegicus, UniProt P23977). Nature of the data set: Displacement of [3H]WIN35428 from DAT in Sprague-Dawley rat striatum membranes incubated for 120 mins by microbeta scintillation counting method. The data set is classed as cell membranes, Membrane. For orientation: In a radioligand displacement assay an active substance lowers the binding of a labelled ligand.
Sequence of Sodium-dependent dopamine transporter (Rattus norvegicus, UniProt P23977) (P23977 whole entry): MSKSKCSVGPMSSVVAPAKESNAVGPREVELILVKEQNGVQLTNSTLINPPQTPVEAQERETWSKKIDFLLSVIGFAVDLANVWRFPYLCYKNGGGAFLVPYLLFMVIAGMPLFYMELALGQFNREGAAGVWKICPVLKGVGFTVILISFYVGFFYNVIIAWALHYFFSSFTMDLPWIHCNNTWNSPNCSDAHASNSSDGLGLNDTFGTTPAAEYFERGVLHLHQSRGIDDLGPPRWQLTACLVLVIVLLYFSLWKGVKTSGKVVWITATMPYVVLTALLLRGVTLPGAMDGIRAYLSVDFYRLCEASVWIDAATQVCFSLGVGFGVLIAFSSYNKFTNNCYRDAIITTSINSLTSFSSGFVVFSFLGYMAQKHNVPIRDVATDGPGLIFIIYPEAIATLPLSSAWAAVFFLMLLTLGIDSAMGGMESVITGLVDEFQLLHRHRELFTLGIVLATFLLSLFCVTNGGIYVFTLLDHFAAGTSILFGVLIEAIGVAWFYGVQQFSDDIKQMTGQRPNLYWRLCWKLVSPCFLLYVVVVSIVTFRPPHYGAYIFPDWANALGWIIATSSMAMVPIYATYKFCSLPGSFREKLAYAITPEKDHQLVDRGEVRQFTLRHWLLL

Data set [2] concerns the target Sigma non-opioid intracellular receptor 1 (Cavia porcellus, UniProt Q60492). The data set can be described thus: Displacement of [3H]-(+)-pentazocine from Sigma1 receptor in guinea pig cortex membranes incubated for 120 mins by microbeta scintillation counting method. The data set is classed as cell membranes.
Data set [3] addresses Voltage-gated inwardly rectifying potassium channel KCNH2 (Homo sapiens, UniProt Q12809). The data set can be described thus: Inhibition of human ERG.
In data set [4] the target is T1, Sodium-dependent dopamine transporter (Homo sapiens, UniProt Q01959). Nature of the data set: Displacement of [3H]WIN35428 from DAT (unknown origin) transiently expressed in COS7 cells incubated for > 90 mins by beta scintillation counting method. Format: cell-based, COS-7.
T1 sequence (Q01959 whole entry): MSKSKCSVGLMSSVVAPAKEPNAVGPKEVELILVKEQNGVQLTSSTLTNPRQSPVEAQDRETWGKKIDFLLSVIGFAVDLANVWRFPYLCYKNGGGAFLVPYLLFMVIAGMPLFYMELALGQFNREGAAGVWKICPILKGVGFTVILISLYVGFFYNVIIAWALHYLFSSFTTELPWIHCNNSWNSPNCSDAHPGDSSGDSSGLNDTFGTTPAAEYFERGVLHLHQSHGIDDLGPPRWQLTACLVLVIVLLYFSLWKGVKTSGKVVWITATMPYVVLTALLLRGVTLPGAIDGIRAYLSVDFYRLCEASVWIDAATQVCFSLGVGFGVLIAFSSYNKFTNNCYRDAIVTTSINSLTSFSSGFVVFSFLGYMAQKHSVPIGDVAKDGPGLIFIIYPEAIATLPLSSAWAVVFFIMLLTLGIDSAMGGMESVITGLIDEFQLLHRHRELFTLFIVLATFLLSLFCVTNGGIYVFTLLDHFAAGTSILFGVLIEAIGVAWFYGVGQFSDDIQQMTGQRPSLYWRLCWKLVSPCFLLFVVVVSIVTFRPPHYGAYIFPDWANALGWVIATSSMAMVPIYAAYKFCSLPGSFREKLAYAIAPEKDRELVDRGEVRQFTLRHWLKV
Data set [5] addresses T1, Sodium-dependent dopamine transporter. The data set can be described thus: Inhibition of human DAT transiently expressed in COS7 cells assessed as reduction in [3H]-DA uptake measured after 5 mins by beta-scintillation counting method. Format: cell-based, COS-7.
Data set [6] can be described thus: Effect on locomotor activity in mouse assessed as increase in total ambulations at 1 to 30 mg/kg, ip measured during 30 mins of 2 hrs test by open field test. Format: ADME, organism-based. To be noted: in vivo. In outline: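 Mice acclimatized ~2 h, injected i.p. then placed immediately in open-field chambers with infrared beam arrays; beam breaks over 2 h converted to distance; maximum distance per 30 min reported; n=6 per group, each mouse used once; two-way ANOVA (Drug, Dose) with Tukey post-hoc versus vehicle.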

Data set [7] can be described thus: Half life in human liver microsomes at 10 uM after 60 mins in presence of NADPH by LC-MS/MS analysis. The data set is classed as ADME, Microsome. Particulars: microsomes, 1 h, 10 µM. (In general: Liver microsomes are vesicles of endoplasmic reticulum, rich in cytochrome P450 enzymes.)
Data set [8] can be described thus: Drug metabolism in mouse liver microsomes assessed as 1-(2-((Bis(4-fluorophenyl)methyl)thio)ethyl)-3,5-cis-dimethylpiperazine metabolite formation by HPLC/MS analysis. Format: ADME, Microsome.
Data set [9] in a line: Stability in mouse liver microsomes assessed as parent compound remaining at 10 uM after 60 mins in presence of NADPH by LC-MS/MS analysis. Format: ADME, Microsome. Particulars: read-out: Stability.
Data set [10] in a line: Stability in human liver microsomes assessed as parent compound remaining at 10 uM after 60 mins in presence of NADPH by LC-MS/MS analysis. Format: ADME, Microsome. To be noted: read-out: Stability.
Data set [11] is described as follows: Half life in mouse liver microsomes at 10 uM in presence of NADPH by LC-MS/MS analysis. Format: ADME, Microsome.

Sequence of Voltage-gated inwardly rectifying potassium channel KCNH2 (Q12809 whole entry): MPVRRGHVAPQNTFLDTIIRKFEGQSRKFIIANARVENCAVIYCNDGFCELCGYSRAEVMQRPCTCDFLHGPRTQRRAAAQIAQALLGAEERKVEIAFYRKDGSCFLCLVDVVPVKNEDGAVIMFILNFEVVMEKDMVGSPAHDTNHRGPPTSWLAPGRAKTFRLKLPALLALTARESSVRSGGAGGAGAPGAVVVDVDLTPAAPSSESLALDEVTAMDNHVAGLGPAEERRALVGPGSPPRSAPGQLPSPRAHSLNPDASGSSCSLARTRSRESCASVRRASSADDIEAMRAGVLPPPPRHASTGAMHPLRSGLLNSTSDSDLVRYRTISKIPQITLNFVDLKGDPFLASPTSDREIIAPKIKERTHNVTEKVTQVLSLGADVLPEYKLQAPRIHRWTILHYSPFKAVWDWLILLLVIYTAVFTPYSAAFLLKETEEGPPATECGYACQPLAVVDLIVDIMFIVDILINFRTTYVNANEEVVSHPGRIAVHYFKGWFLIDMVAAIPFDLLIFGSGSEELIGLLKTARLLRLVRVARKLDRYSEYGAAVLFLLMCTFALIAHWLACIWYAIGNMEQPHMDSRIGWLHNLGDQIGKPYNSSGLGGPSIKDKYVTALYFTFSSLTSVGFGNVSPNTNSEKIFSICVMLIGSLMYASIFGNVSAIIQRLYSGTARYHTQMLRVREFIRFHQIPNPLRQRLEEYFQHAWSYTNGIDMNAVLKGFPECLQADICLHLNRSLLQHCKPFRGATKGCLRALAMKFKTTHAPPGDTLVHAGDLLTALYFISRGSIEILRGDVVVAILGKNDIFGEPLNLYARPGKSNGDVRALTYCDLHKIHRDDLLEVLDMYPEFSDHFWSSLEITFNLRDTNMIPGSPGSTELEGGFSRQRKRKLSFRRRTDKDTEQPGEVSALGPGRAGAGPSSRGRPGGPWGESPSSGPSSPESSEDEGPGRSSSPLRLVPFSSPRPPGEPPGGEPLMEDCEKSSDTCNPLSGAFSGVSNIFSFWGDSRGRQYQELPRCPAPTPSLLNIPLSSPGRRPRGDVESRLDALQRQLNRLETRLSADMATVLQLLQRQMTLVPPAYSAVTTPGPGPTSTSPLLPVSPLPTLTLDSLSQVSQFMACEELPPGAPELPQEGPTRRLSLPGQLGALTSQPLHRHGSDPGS
Sequence of Sigma non-opioid intracellular receptor 1 (Q60492 whole entry): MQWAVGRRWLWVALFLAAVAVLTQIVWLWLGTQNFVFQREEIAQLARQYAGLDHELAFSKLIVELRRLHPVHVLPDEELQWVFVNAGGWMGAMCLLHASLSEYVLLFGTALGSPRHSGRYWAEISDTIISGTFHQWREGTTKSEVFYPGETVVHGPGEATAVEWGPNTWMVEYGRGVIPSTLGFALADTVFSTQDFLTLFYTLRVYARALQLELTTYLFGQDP

As for `CC(O)CN1[C@H](C)CN(CCSC(c2ccc(F)cc2)c2ccc(F)cc2)C[C@@H]1C` (mixture of isomers), the inhibition constant Ki in data set [1] stood at 23.1 nM; in data set [2] it was 5.62 nM; in data set [4], 58.3 nM; in [5], 100 nM. It took 635 nM to reach half-maximal inhibition in data set [3] (IC50). In data set [6], the Activity result is given as “Non-Toxic”. In addition, in data set [7], the t1/2 is recorded as above 40 min. The Drug metabolism result in data set [8] is “Metabolite_Detected”. The remaining at 1 h, 10 µM was below 10% in data set [9] and above 30% in data set [10]. Moreover, in data set [11], the half-life at 10 µM was 20 min.

One may read the Ki as a dissociation constant, usually derived from enzyme kinetics or from competition with a known ligand. The IC50 is the concentration that inhibits the measured activity by half. A word on the half-life: it is the time needed for the level to fall by half in the phase considered.
